Assay results: ChEMBL document CHEMBL1671701, “Discovery of potent small-molecule inhibitors of multidrug-resistant Plasmodium falciparum using a novel miniaturized high-throughput luciferase-based assay” (Antimicrob Agents Chemother, 2010)

What was measured:
Plasmodium falciparum [1] = experiment: Antiplasmodial activity against multidrug-resistant Plasmodium falciparum TM90C2B by SYBR Green 1-based fluorescence assay; type: functional, organism-based
Method in brief: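 Resistant TM90C2B parasites are treated over a dose range and growth is read as SYBR green I fluorescence. IC50 comes from a fit of the log dose-response relationship, as the mean of at least three separate experiments.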

Plasmodium falciparum [2] = experiment: Antiplasmodial activity against Plasmodium falciparum 3D7 by SYBR Green 1-based fluorescence assay; type: functional, organism-based
Plasmodium falciparum [3] = experiment: Antiplasmodial activity against Plasmodium falciparum 3D7 infected in RBCs by firefly luciferase reporter gene assay; type: functional, organism-based; conditions: Plasmodium falciparum, 3D7
Method in brief: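 Sorbitol-synchronised 3D7 expressing firefly luciferase from the HRPII promoter, at 1% late-ring parasitemia and 3% hematocrit in RPMI/albumax II medium. Sixteen 2-fold dilutions from 17 μM to 0.5 nM, 48 h at 37°C under 5% O2/5% CO2/N2. Bright-Glo luminescence is normalised to untreated infected and uninfected-RBC wells. IC50 by four-parameter logistic fit.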

HepG2 = experiment: Cytotoxicity activity against human HepG2 cells after 24 hrs; type: cell-based; conditions: HepG2, 24 h
[4] = Cytotoxicity activity against human HAEC cells after 24 hrs; type: cell-based

SMILES | IC50 (Plasmodium falciparum [1]) | IC50 (Plasmodium falciparum [2]) | IC50 (Plasmodium falciparum [3]) | IC50 (HepG2) | IC50 [4]
COc1cccc(N(C(C)=O)C2=C(N(C)C)C(=O)c3ccccc3C2=O)c1 | 0.031 µM | 0.035 µM | 0.0053 µM | 13 µM | 11 µM
CC(=O)N(C1=C(N(C)C)C(=O)c2ccccc2C1=O)c1cccc(Cl)c1 | 0.072 µM | 0.14 µM | 0.014 µM | 5.1 µM | 45 µM
CC(=O)N(C1=C(N(C)C)C(=O)c2ccccc2C1=O)c1ccc(Cl)cc1 |  |  | 0.014 µM | 8.1 µM | 41 µM
